Assay results from ChEMBL document CHEMBL3259763, “Synthesis and antifilarial activity of chalcone-thiazole derivatives against a human lymphatic filarial parasite, Brugia malayi” (Eur J Med Chem, 2014).
Calls of active or inactive are those of the source. No cut-off for these calls is given here.

Tested on: Brugia malayi
Assay: Antifilarial activity against Brugia malayi adult worm infected in jird assessed as microfilaricidal activity at 100 mg/kg, sc administered for 5 days starting from day 7/8 post-worm transplantation measured on day 7 post-initiation of drug treatment
Assay type: functional, organism-based
Parameters: dose 100 mg/kg
Conditions: not given
Method in brief: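 Mf in peritoneal cavity of transplanted jirds were examined on day 7/8 p.i.t. after 5 days of s.c. dosing started on day 7/8; change was expressed as % of the pretreatment mf count.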

Compound	Activity
CC(C)c1cc(/C=C/C(=O)c2ccco2)cc(/C=N/c2nccs2)c1O	inactive

Tested on: Brugia malayi
Assay: Antifilarial activity against Brugia malayi adult worm assessed as inhibition of parasite motility after 48 hrs by microscopic analysis
Assay type: functional, organism-based
Conditions: not given
Method in brief: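 Freshly isolated adult female B. malayi were washed in HBSS (pH 7.2) and incubated one worm/ml/well, in triplicate, in HBSS with penicillin/streptomycin. Two-fold dilutions from 0.38-40 µM were given in DMSO (final <0.1%), with DMSO controls. After 48 h, motility was scored 0-4 under a microscope. IC50 was found by linear interpolation of percent inhibition versus DMSO.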

Compound	LC100
COc1ccc(C(=O)/C=C/c2cc(/C=N/c3nccs3)c(O)c(C(C)C)c2)cc1	>40 µM
CC(C)c1cc(/C=C/C(=O)c2cccs2)cc(/C=N/c2nccs2)c1O	>40 µM
COc1ccc(C(=O)/C=C/c2cc(C)c(O)c(/C=N/c3nccs3)c2)cc1	>40 µM
CCCc1cc(/C=C/C(=O)c2ccc(OC)cc2)cc(/C=N/c2nccs2)c1O	>40 µM
CCCc1cc(/C=C/C(=O)c2ccc(C)cc2)cc(/C=N/c2nccs2)c1O	>40 µM
CC(C)(C)c1cc(/C=C/C(=O)c2ccco2)cc(/C=N/c2nccs2)c1O	40 µM
COc1ccc(C(=O)/C=C/c2cc(/C=N/c3nccs3)c(O)c(C(C)(C)C)c2)cc1	>40 µM
CC(C)c1cc(/C=C/C(=O)c2ccco2)cc(/C=N/c2nccs2)c1O	10 µM

Same assay, conditions: Brugia malayi, 48 h

Compound	IC50
CC(C)c1cc(/C=C/C(=O)c2ccco2)cc(/C=N/c2nccs2)c1O	3.2 µM

Tested on: Brugia malayi
Assay: Antifilarial activity against Brugia malayi adult worm assessed as inhibition of parasite viability after 48 hrs by MTT assay
Assay type: functional
Conditions: not given
Method in brief: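 Adult female B. malayi washed in HBSS pH 7.2, one worm/mL/well in triplicate, exposed 48 h at 37 °C in 5% CO2 to two-fold dilutions (0.38-40 µM; DEC 15.63-1000 µM) in HBSS with penicillin/streptomycin, DMSO <0.1% final; after motility scoring the same worms taken for MTT reduction; % inhibition vs DMSO control, IC50 by linear interpolation.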

Compound	inhibition (INH)	inhibition
COc1ccc(C(=O)/C=C/c2cc(/C=N/c3nccs3)c(O)c(C(C)C)c2)cc1	61%	
CC(C)c1cc(/C=C/C(=O)c2cccs2)cc(/C=N/c2nccs2)c1O		inactive
COc1ccc(C(=O)/C=C/c2cc(C)c(O)c(/C=N/c3nccs3)c2)cc1	25%	
CCCc1cc(/C=C/C(=O)c2ccc(OC)cc2)cc(/C=N/c2nccs2)c1O		inactive
CCCc1cc(/C=C/C(=O)c2ccc(C)cc2)cc(/C=N/c2nccs2)c1O		inactive
CC(C)(C)c1cc(/C=C/C(=O)c2ccco2)cc(/C=N/c2nccs2)c1O		inactive
COc1ccc(C(=O)/C=C/c2cc(/C=N/c3nccs3)c(O)c(C(C)(C)C)c2)cc1		inactive
CC(C)c1cc(/C=C/C(=O)c2ccco2)cc(/C=N/c2nccs2)c1O	63%	

Tested on: not listed separately
Assay: Cytotoxicity against African green monkey Vero C1008 cells assessed as cell death by three-fold serial dilution method
Assay type: cell-based
Conditions: chlorocebus sabaeus, Vero C1008 cells
Method in brief: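 Vero C1008 cells exposed to three-fold serial dilutions of test agents, starting above 20 x LC100; CC50 obtained by linear interpolation between the concentrations bracketing 50% inhibition.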

Compound	CC50
CC(C)(C)c1cc(/C=C/C(=O)c2ccco2)cc(/C=N/c2nccs2)c1O	220 µM
CC(C)c1cc(/C=C/C(=O)c2ccco2)cc(/C=N/c2nccs2)c1O	60 µM

Tested on: not listed separately
Assay: Selectivity index, ratio of CC50 for African green monkey Vero C1008 cells to IC50 for Brugia malayi adult worm
Assay type: functional
Conditions: not given
Method in brief: (§1)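 SI computed as CC50 (Vero C1008) divided by IC50 against adult worms or mf; IC50 values from 48 h exposure of parasites to two-fold dilutions at 37 °C, with % inhibition vs DMSO-treated worms and linear interpolation.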

Compound	Ratio CC50/IC50
CC(C)c1cc(/C=C/C(=O)c2ccco2)cc(/C=N/c2nccs2)c1O	19

Tested on: Brugia malayi
Assay: Antifilarial activity against Brugia malayi microflilariae worm assessed as inhibition of parasite motility after 48 hrs by microscopic analysis
Assay type: functional, organism-based
Conditions: not given
Method in brief: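 B. malayi microfilariae were washed in HBSS (pH 7.2) and plated at 40-50 mf/100 µL/well, in triplicate, in HBSS with penicillin/streptomycin. Two-fold dilutions from 0.38-40 µM were given in DMSO (final <0.1%), with DMSO controls, for 48 h at 37 °C, 5% CO2. Motility was scored microscopically, and IC50 was found by linear interpolation over control.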

Compound	LC100
COc1ccc(C(=O)/C=C/c2cc(/C=N/c3nccs3)c(O)c(C(C)C)c2)cc1	>40 µM
CC(C)c1cc(/C=C/C(=O)c2cccs2)cc(/C=N/c2nccs2)c1O	>40 µM
COc1ccc(C(=O)/C=C/c2cc(C)c(O)c(/C=N/c3nccs3)c2)cc1	>40 µM
CCCc1cc(/C=C/C(=O)c2ccc(OC)cc2)cc(/C=N/c2nccs2)c1O	>40 µM
CCCc1cc(/C=C/C(=O)c2ccc(C)cc2)cc(/C=N/c2nccs2)c1O	>40 µM
CC(C)(C)c1cc(/C=C/C(=O)c2ccco2)cc(/C=N/c2nccs2)c1O	20 µM
COc1ccc(C(=O)/C=C/c2cc(/C=N/c3nccs3)c(O)c(C(C)(C)C)c2)cc1	40 µM
CC(C)c1cc(/C=C/C(=O)c2ccco2)cc(/C=N/c2nccs2)c1O	10 µM

Same assay, conditions: Brugia malayi, 48 h

Compound	IC50
CC(C)(C)c1cc(/C=C/C(=O)c2ccco2)cc(/C=N/c2nccs2)c1O	7.07 µM
CC(C)c1cc(/C=C/C(=O)c2ccco2)cc(/C=N/c2nccs2)c1O	3.5 µM

Tested on: not listed separately
Assay: Selectivity index, ratio of CC50 for African green monkey Vero C1008 cells to IC50 for Brugia malayi microflilariae worm
Assay type: functional
Conditions: not given
Method in brief: as §1

Compound	Ratio CC50/IC50
CC(C)(C)c1cc(/C=C/C(=O)c2ccco2)cc(/C=N/c2nccs2)c1O	28.57
CC(C)c1cc(/C=C/C(=O)c2ccco2)cc(/C=N/c2nccs2)c1O	17

Tested on: Brugia malayi
Assay: Antifilarial activity against Brugia malayi adult worm infected in jird assessed as embryostatic effect at 100 mg/kg, sc administered for 5 days starting from day 7/8 post-worm transplantation (reference value: 9.80 +/- 5.63%)
Assay type: functional
Conditions: route subcutaneous

Compound	Activity
CC(C)c1cc(/C=C/C(=O)c2ccco2)cc(/C=N/c2nccs2)c1O	0%

Tested on: Brugia malayi
Assay: Antifilarial activity against Brugia malayi adult worm infected in jird assessed as macrofilaricidal efficacy by measuring reduction in adult worm recovery at 100 mg/kg, sc administered for 5 days starting from day 7/8 post-worm transplantation measured on day 60 post-initiation of drug treatment
Assay type: functional
Conditions: route subcutaneous
Method in brief: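 Jirds carrying intraperitoneally transplanted B. malayi (sub-periodic) adults were dosed s.c. for 5 days starting day 7/8 after transplantation; test agents were suspended fresh daily in 0.1% Tween-80, DEC in water, ivermectin in 0.1% Tween-80. Killed day 60 p.i.t.; worms recovered from peritoneal washings were counted, and % reduction was calculated vs vehicle controls (4-8 animals).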

Compound	inhibition in vivo at 100 mg/kg
CC(C)c1cc(/C=C/C(=O)c2ccco2)cc(/C=N/c2nccs2)c1O	18.2%

Tested on: Meriones unguiculatus
Assay: Toxicity in jird infected with Brugia malayi adult worm assessed as normal behaviour at 100 mg/kg, sc administered for 5 days starting from day 7/8 post-worm transplantation measured on day 60 post-initiation of drug treatment
Assay type: organism-based
Parameters: dose 100 mg/kg, route subcutaneous
Conditions: gerbil, in vivo, 120 h

Compound	Activity
CC(C)c1cc(/C=C/C(=O)c2ccco2)cc(/C=N/c2nccs2)c1O	Non-toxic

Tested on: Brugia malayi
Assay: Antifilarial activity against third stage infective larvae (L3) form of Brugia malayi infected in Mastomys coucha assessed as reduction in adult worm recovery at 100 mg/kg, sc administered for 5 days measured on day 91 post-initiation of drug treatment
Assay type: functional
Conditions: route subcutaneous
Method in brief: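 M. coucha carrying 5-7 month old L3-induced sub-periodic B. malayi infections received 5 days of s.c. dosing (vehicle 0.1% Tween-80; DEC in water). Killed day 91 p.i.t.; adults were recovered from teased heart, lung and testes, and % reduction in recovery was calculated vs vehicle controls.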

Compound	inhibition in vivo at 100 mg/kg
CC(C)c1cc(/C=C/C(=O)c2ccco2)cc(/C=N/c2nccs2)c1O	40.9%

Tested on: Brugia malayi
Assay: Antifilarial activity against third stage infective larvae (L3) form of Brugia malayi infected in Mastomys coucha assessed as female sterilizing efficacy at 100 mg/kg, sc administered for 5 days measured on day 91 post-initiation of drug treatment (reference value: 23%)
Assay type: functional
Conditions: route subcutaneous

Compound	Activity
CC(C)c1cc(/C=C/C(=O)c2ccco2)cc(/C=N/c2nccs2)c1O	30%

Tested on: Mastomys coucha
Assay: Toxicity in Mastomys coucha infected with third stage infective larvae (L3) form of Brugia malayi assessed as normal behaviour at 100 mg/kg, sc administered for 5 days measured on day 91 post-initiation of drug treatment
Assay type: organism-based
Parameters: dose 100 mg/kg, route subcutaneous
Conditions: in vivo, 120 h

Compound	Activity
CC(C)c1cc(/C=C/C(=O)c2ccco2)cc(/C=N/c2nccs2)c1O	Non-toxic
